Source: ChEMBL document CHEMBL1124064, “Synthesis and anticandidal properties of polyoxin L analogues containing alpha-amino fatty acids” (1988)
≈ marks a conversion by molar mass, not a printed value.

Experiments:
[1] = biological target: Chitin synthase 1 (Candida albicans) (UniProt P23316); experiment: (§1) Concentration at which chitin synthetase is inhibited by 50%; format: functional
Outline: (§2)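 Mixed membrane (particulate) fraction from C. albicans H-317 was the enzyme source. Chitin synthetase activity was measured with and without polyoxin compounds as incorporation of N-acetylglucosamine into chitin. ID50 is the concentration giving 50% inhibition.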

Candida albicans [2] = experiment: Minimum inhibitory concentration against the growth of Candida albicans 124 NIK strain; format: functional
Outline: (§3)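 Cells grown in yeast nitrogen base with ammonium sulfate (0.5%) as nitrogen source, 24-48 h at 37 °C. MIC is the lowest drug concentration producing 5% morphologically aberrant cells, scored by microscopy.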

Candida albicans [3] = experiment: Minimum inhibitory concentration against the growth of Candida albicans 124 strain; format: functional; outline: as §3
Candida albicans [4] = experiment: Minimum inhibitory concentration against the growth of Candida albicans H-317 strain; format: functional; outline: as §3
Candida albicans [5] = experiment: Percent inhibition of transport of (Met)3 into Candida albicans H-317; format: functional; set-up: concentration or dose not given beside the values
Outline: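 H-317 cells grown in yeast nitrogen base with isoleucine (0.5%) as nitrogen source, washed, and prewarmed 10 min at 37 °C in 2% glucose. Cells were mixed with pH 3.5 citrate (10 mM)-KH2PO4 (10 mM) buffer containing labeled trimethionine (2.9×10^-5 M, 1 μCi/μmol). Analogue was added at 10-fold molar excess. Filtered samples were taken at 0, 1, 2, 3 and 4 min and counted by scintillation; rate was expressed as nmol/mg dry cells/min.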

Candida albicans [6] = experiment: Percent inhibition of transport of (Leu)2 into Candida albicans H-317; format: functional; set-up: concentration or dose not given beside the values
Outline: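 H-317 cells grown in yeast nitrogen base with isoleucine (0.5%) as nitrogen source, harvested at 8×10^6 cells/mL, and washed. Cells in 2% glucose were warmed 10 min at 37 °C, then mixed with pH 5.5 citrate (10 mM)-KH2PO4 (10 mM) buffer containing labeled dileucine (5.6×10^-5 M, 44 μCi/μmol). Analogue was present at 10-fold molar excess. Samples were filtered at 0-4 min and counted; uptake rate was expressed as nmol/mg dry weight/min.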

[7] = biological target: Chitin synthase 1 (Candida albicans) (UniProt P23316); experiment: as §1; outline: as §2
Candida albicans [8] = experiment: Compound was tested for hydrolysis by Candida albicans H-317 extract; (+) Indicates compound was hydrolyzed by C. albicans H-317 extract; format: functional
Outline: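 Cell extract of C. albicans H-317 (100 μL at 200 μg protein/mL) incubated at 37 °C with polyoxin compound (100 μL of 1 μg/mL) plus 300 μL water. Hydrolysis monitored by reversed-phase HPLC, absorbance at 254 nm.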

[9] = Candida albicans, read-out: MIC

Chitin synthase 1 (Candida albicans), sequence (P23316 whole entry, looked up): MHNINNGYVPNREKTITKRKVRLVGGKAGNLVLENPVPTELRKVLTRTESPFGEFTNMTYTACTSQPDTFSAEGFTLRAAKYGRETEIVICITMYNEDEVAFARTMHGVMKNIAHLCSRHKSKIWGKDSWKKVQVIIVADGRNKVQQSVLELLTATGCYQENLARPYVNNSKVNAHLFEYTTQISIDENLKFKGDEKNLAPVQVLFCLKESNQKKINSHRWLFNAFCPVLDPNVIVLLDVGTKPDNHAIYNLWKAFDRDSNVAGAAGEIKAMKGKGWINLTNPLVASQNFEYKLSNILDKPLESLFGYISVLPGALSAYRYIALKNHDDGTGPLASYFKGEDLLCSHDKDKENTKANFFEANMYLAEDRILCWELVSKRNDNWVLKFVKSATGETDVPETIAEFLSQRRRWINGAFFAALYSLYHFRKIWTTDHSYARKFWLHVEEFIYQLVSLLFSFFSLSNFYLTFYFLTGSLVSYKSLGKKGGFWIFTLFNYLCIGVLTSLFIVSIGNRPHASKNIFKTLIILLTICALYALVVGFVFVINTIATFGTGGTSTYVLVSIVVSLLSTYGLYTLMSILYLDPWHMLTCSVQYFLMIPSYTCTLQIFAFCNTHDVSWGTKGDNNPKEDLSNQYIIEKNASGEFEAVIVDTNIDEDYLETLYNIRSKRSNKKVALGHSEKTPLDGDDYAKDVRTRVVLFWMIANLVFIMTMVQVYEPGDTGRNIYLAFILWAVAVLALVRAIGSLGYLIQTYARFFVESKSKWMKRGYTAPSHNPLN

Row | Compound | MIC (Candida albicans [2]; [9]) [µg/mL] | MIC (Candida albicans [3]; [9]) [µg/mL] | MIC (Candida albicans [4]; [9]) [µg/mL] | ID50 [7] [µg/mL] | Inhibition (Candida albicans [5]) [%] | Inhibition (Candida albicans [6]) [%] | other results
1 | NC(C(=O)O)[C@H]1O[C@@H](n2ccc(=O)[nH]c2=O)[C@H](O)[C@@H]1O (stereo partly drawn) | > 640 | > 640 | > 640 |  | 3 |  | ID50 [1]: > 100 µg/mL
2 | NC(=O)OCC(O)C(O)C(N)C(=O)NC(C(=O)O)[C@H]1O[C@@H](n2cc(C(=O)O)c(=O)[nH]c2=O)[C@H](O)[C@@H]1O (stereo partly drawn) | 320 (≈ 614 µM) | 320 (≈ 614 µM) | 640 (≈ 1230 µM) | 2 (≈ 3.84 µM) | 10 | 5 | 
3 | CCCCCCC(N)C(=O)NC(C(=O)O)[C@H]1O[C@@H](n2ccc(=O)[nH]c2=O)[C@H](O)[C@@H]1O (stereo in doubt; 3b) [listing 1 of 2 here] |  |  |  |  | 10 | 14 | MIC (Candida albicans [2]): >320 µg/mL; MIC (Candida albicans [3]): >320 µg/mL; MIC (Candida albicans [4]): >320 µg/mL
4 | CCCCCCCCCCCCCCC(N)C(=O)NC(C(=O)O)[C@H]1O[C@@H](n2ccc(=O)[nH]c2=O)[C@H](O)[C@@H]1O (stereo in doubt; 5a) [listing 1 of 2 here] |  |  |  |  |  | 56 | 
5 | CCCCCCCCCCCCCCC(N)C(=O)NC(C(=O)O)[C@H]1O[C@@H](n2ccc(=O)[nH]c2=O)[C@H](O)[C@@H]1O (stereo in doubt; 5a) [listing 2 of 2 here] |  |  |  | > 100 |  |  | 
6 | CCCCCCCCCCCCCCC(N)C(=O)NC(C(=O)O)[C@H]1O[C@@H](n2ccc(=O)[nH]c2=O)[C@H](O)[C@@H]1O (stereo in doubt; 5b) [listing 1 of 2 here] | > 320 | > 320 | > 320 |  | 10 | 83 | 
7 | CCCCCCCCCCCCCCC(N)C(=O)NC(C(=O)O)[C@H]1O[C@@H](n2ccc(=O)[nH]c2=O)[C@H](O)[C@@H]1O (stereo in doubt; 5b) [listing 2 of 2 here] |  |  |  | 10 (≈ 18.5 µM) |  |  | 

The next lines start with results.

Row | MIC (Candida albicans [2]; [9]) [µg/mL] | MIC (Candida albicans [3]; [9]) [µg/mL] | MIC (Candida albicans [4]; [9]) [µg/mL] | ID50 [7] [µg/mL] | Compound | Inhibition (Candida albicans [5]) [%] | Inhibition (Candida albicans [6]) [%] | other results
8 | 80 (≈ 165 µM) | 40 (≈ 82.6 µM) | 80 (≈ 165 µM) | 0.3 (≈ 0.619 µM) | CCCCCCCCCCC(N)C(=O)NC(C(=O)O)[C@H]1O[C@@H](n2ccc(=O)[nH]c2=O)[C@H](O)[C@@H]1O (stereo partly drawn) | 0 | 87 | 
9 | 640 (≈ 1490 µM) |  | 160 (≈ 373 µM) |  | CCCCCCC(N)C(=O)NC(C(=O)O)[C@H]1O[C@@H](n2ccc(=O)[nH]c2=O)[C@H](O)[C@@H]1O (stereo in doubt; 3a) [listing 1 of 2 here] | 6 | 71 | MIC (Candida albicans [3]): 80 µg/mL (≈ 187 µM)
10 |  |  |  | 2 (≈ 4.67 µM) | CCCCCCC(N)C(=O)NC(C(=O)O)[C@H]1O[C@@H](n2ccc(=O)[nH]c2=O)[C@H](O)[C@@H]1O (stereo in doubt; 3a) [listing 2 of 2 here] |  |  | Hydrolysis (Candida albicans [8]): (+)
11 |  |  |  | > 50 | CCCCCCC(N)C(=O)NC(C(=O)O)[C@H]1O[C@@H](n2ccc(=O)[nH]c2=O)[C@H](O)[C@@H]1O (stereo in doubt; 3b) [listing 2 of 2 here] |  |  | 
